Experiments:
[1] = target: Thrombin (Oryctolagus cuniculus) (UniProt Q28731); test: Inhibition of thrombin in New Zealand rabbit plasma assessed as fibrinogen level at 100 uM by coagulometry
In short: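 Citrated rabbit platelet-poor plasma (3000 rpm 10 min). 10 µl PPP incubated with 90 µl imidazole buffer 3 min at 37 °C, then 50 µl FIB agent and 10 µl sample (in 80% ethanol) added; fibrinogen content read on coagulometer with commercial kit; reduction in FIB content scored.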

[2] = target: Thrombin (Oryctolagus cuniculus) (UniProt Q28731); test: Inhibition of thrombin in New Zealand rabbit plasma assessed as thrombin time at 100 uM after 3 mins by coagulometry
In short: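 Using citrated rabbit platelet-poor plasma, 40 µl PPP was held 3 min at 37 °C, then 40 µl thrombin solution and 20 µl sample (in 80% ethanol) were added for 3 min at 37 °C. Clotting time was measured by coagulometer with a commercial kit, and prolongation was scored.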

[3] = target: Thrombin (Oryctolagus cuniculus) (UniProt Q28731); test: Inhibition of thrombin in New Zealand rabbit plasma assessed as prothrombin time at 100 uM by coagulometry
In short: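 40 µl PPP preincubated 3 min at 37 °C, then 40 µl thromboplastin agent plus 20 µl sample (in 80% ethanol) added; clotting read by coagulometer with commercial kit; activity expressed as INR increase.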

[4] = target: Thrombin (Oryctolagus cuniculus) (UniProt Q28731); test: Inhibition of thrombin in New Zealand rabbit plasma assessed as activated partial thromboplastin time at 100 uM after 3 mins by coagulometry
In short: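 Sample in 80% ethanol; 10 µl sample and 50 µl PPP incubated with 50 µl APTT-activating agent 3 min at 37 °C, then 50 µl CaCl2 added; clotting time by coagulometer with commercial kit; prolongation scored.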

Structure (SMILES) | Activity [1] [g/L] | TT [2] [s] | PT [3] [s] | APTT [4] [s]
COc1cc(O)c2c(=O)c(O)c(-c3ccc(OC)c(O)c3)oc2c1 | 5.9 | 14.8 | 7.4 | 46.2
COc1cc(O)c2c(=O)c(O)c(-c3ccc(O)c(O)c3)oc2c1 | 5.4 | 23 | 6.8 | 72.6
COc1cc(O)cc2oc(-c3ccc(O)c(O)c3)c(O)c(=O)c12 | 5 | 19.4 | 7.6 | 49.2
COc1cc(-c2oc3cc(O)cc(O)c3c(=O)c2O)ccc1O | 5.4 | 20.5 | 5.3 | 82.3
COc1cc(OC)c2c(=O)c(OC)c(-c3ccc(OC)c(OC)c3)oc2c1 | 8.9 | 11.6 | 5.2 | 40.3
O=c1c(O)c(-c2ccc(O)c(O)c2)oc2cc(O)cc(O)c12 | 5.8 | 19.2 | 6.2 | 30.3
COc1cc(O)c2c(=O)c(OC)c(-c3ccc(OC)c(OC)c3)oc2c1 | 8.4 | 14.2 | 5.4 | 42.4
COc1cc(O)c2c(=O)c(OC)c(-c3ccc(OC)c(O)c3)oc2c1 | 5.3 | 14.9 | 6 | 61.7
COc1c(-c2ccc(O)c(O)c2)oc2cc(O)cc(OC)c2c1=O | 5.4 | 20 | 5.7 | 63.7
COc1ccc(-c2oc3cc(O)cc(OC)c3c(=O)c2O)cc1OC | 7.9 | 15.9 | 5.1 | 49.3
COc1cc(OC)c2c(=O)c(O)c(-c3ccc(O)c(O)c3)oc2c1 | 5.1 | 21.8 | 6.9 | 67.6
COc1cc(-c2oc3cc(O)cc(OC)c3c(=O)c2O)ccc1O | 6.2 | 22.3 | 5.8 | 57.6
COc1ccc(-c2oc3cc(O)cc(O)c3c(=O)c2O)cc1OC | 6.6 | 9.9 | 5.8 | 58.7
COc1cc(O)c2c(=O)c(OC)c(-c3ccc(O)c(O)c3)oc2c1 | 7.3 | 22.5 | 7.3 | 54.7
COc1ccc(-c2oc3cc(O)cc(O)c3c(=O)c2O)cc1O | 7.5 | 16.6 | 6.9 | 49.8
COc1c(-c2ccc(O)c(O)c2)oc2cc(O)cc(O)c2c1=O | 4.7 | 22.9 | 4.8 | 50.2

Reference: ChEMBL document CHEMBL2040833, “Metabolism-based synthesis, biologic evaluation and SARs analysis of O-methylated analogs of quercetin as thrombin inhibitors” (Eur J Med Chem, 2012)
